Measurements of several laboratories.
Each line is one published result; the experiments were not run side by side.

CN(C)C(=O)c1cc2cnc(Nc3ccc(-c4ccc5c(=O)cc(N6CCOCC6)oc5c4)cc3)nc2n1C1CCCC1.Cl  Tmax (BALB/c mouse; plasma; intravenous; 2 mg/kg): 6 min
COCC(=O)N1CCc2[nH]c3c(Cl)c(Cl)ccc3c2[C@@H]1C  Tmax (C57BL/6 mouse; blood; oral; 20 mg/kg): 25 min
Cc1ccc(OCC(=O)N[C@@H](Cc2c[nH]c3ccccc23)C(=O)OC(C)C)cc1  Tmax (male Sprague-Dawley mouse; plasma; oral; 20 mg/kg): 72 min
CCOC(=O)c1c(NC(=O)CNC(C)C)sc2c1CCCCC2  Tmax (male mouse; plasma; intraperitoneal; 5 mg/kg; single dose): 11.6 min
OCc1nc2ccc(NCc3ccc(C(F)(F)F)cc3)cc2[nH]1  Tmax (male BALB/c mouse; plasma; intravenous; 1 mg/kg): 15 min
COc1ccc(C[C@H](NC(=O)[C@H](C)NC(=O)CN2CCOCC2)C(=O)N[C@@H](Cc2ccccc2)C(=O)C2(C)CO2)cc1 (stereo in doubt)  Tmax (mouse; plasma; oral; 20 mg/kg; single dose): 18 min
COC1=CC(c2ccc[nH]2)=N/C1=C\c1[nH]c(Cc2ccc(OC(F)(F)F)cc2)cc1Cc1ccc(OC(F)(F)F)cc1  Tmax (male CD-1 mouse; liver; oral; 40 mg/kg; single dose): 240 min
NCc1ccc(-c2nn(Cc3ccccc3)c3ccccc23)o1  Tmax (male CD-1 mouse; plasma; oral; 10 mg/kg): 30 min
Cc1ccc(CCC(=O)Nc2nnc(S(N)(=O)=O)s2)cc1  Tmax (male BALB/c mouse; plasma; oral; 20 mg/kg): 10 min
Cc1[nH]c(C)c(S(=O)(=O)Nc2ccc(C(F)(F)F)c(Cl)c2)c1C(=O)N1CCC(F)(F)C1  Tmax (male CD-1 mouse; plasma; intraperitoneal; 40 mg/kg): 60 min
FC(F)(F)CN1CC(n2cc(Oc3ccn4nc(Cl)cc4n3)cn2)C1  Tmax (FVB mouse; blood; oral; single dose): 30 min
CC[C@H](C)[C@H](NC(=O)[C@H](CCC(=O)O)NC(=O)[C@H](CO)NC(=O)[C@@H](NC(=O)[C@@H](N)CO)C(C)C)C(=O)N[C@@H](CCC(N)=O)C(=O)N[C@@H](CC(C)C)C(=O)N[C@@H](CCSC)C(=O)N[C@@H](Cc1cnc[nH]1)C(=O)N[C@@H](CC(N)=O)C(=O)N[C@@H](CC(C)C)C(=O)NCC(=O)N[C@@H](CCCCN)C(=O)N[C@@H](Cc1cnc[nH]1)C(=O)N[C@@H](CC(C)C)C(=O)N[C@@H](CC(N)=O)C(=O)N[C@@H](CO)C(=O)N[C@@H](CCSC)C(=O)N[C@@H](CCC(=O)O)C(=O)N[C@@H](CCCNC(=N)N)C(=O)N[C@H](C(=O)N[C@@H](CCC(=O)O)C(=O)N[C@@H](Cc1c[nH]c2ccccc12)C(=O)N[C@@H](CC(C)C)C(=O)N[C@@H](CCCNC(=N)N)C(=O)N[C@@H](CCCCN)C(=O)N[C@@H](CCCCN)C(=O)N[C@@H](CC(C)C)C(=O)N[C@@H](CCC(N)=O)C(=O)N[C@@H](CC(=O)O)C(=O)N[C@H](C(=O)N[C@@H](Cc1cnc[nH]1)C(=O)N[C@@H](CC(N)=O)C(=O)N[C@@H](Cc1ccccc1)C(N)=O)C(C)C)C(C)C  Tmax (female CD-1 mouse; serum; intravenous; 10 nmol/kg): 1.8 min
OCc1ccc(-c2nn(Cc3ccccc3)c3ccccc23)o1  Tmax (male CD-1 mouse; plasma; intraperitoneal; 30 mg/kg): 15 min
Cc1ccc2c(c1)C(=O)[C@]1(O)CCN(c3ccc4nc(C)ccc4c3)C1=N2.Cl  Tmax (mouse; brain; subcutaneous; 5 mg/kg): ≤ 10 min
COC1=CC(c2ccc[nH]2)=N/C1=C\c1cc(Cc2ccc(OC(F)(F)F)cc2)c(C)[nH]1.Cl  Tmax (male CD-1 mouse; plasma; oral; 40 mg/kg; single dose): 1440 min
NCc1ccc(-c2nn(Cc3ccncc3)c3ccccc23)o1  Tmax (male CD-1 mouse; plasma; intraperitoneal; 30 mg/kg): 19.8 min
